Results on 15 molecules are retold here after ChEMBL document CHEMBL1126585, “Effect of N-methyl substitution of the peptide bonds in luteinizing hormone-releasing hormone agonists” (J Med Chem, 1993).

Square brackets hold non-standard residues; d marks the D form. Peptide text beside a SMILES is read from it. 1Nal = N[C@@H](Cc1cccc2ccccc12)C(=O)O; NMeF = CN[C@@H](Cc1ccccc1)C(=O)O; pGlu = O=C1CC[C@@H](C(=O)O)N1; NMeS = CN[C@@H](CO)C(=O)O A value given as a limit tells only on which side of the number the result lay.

The nature of data set [1]: Clearance in rat after iv dose (100 ug/kg). Particulars: in vivo, 0.1 mg/kg. In kind it is ADME, organism-based. An outline of the steps:
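Castrate male rats given 100 μg/kg iv bolus; blood sampled over 6 h with EDTA anticoagulant. Plasma levels by RIA with antibody recognizing C-terminal Leu-Arg-Pro-NHEt or Leu-Arg-Pro-GlyNH₂ (rabbit antisera C-402 with [125I-Tyr⁵]leuprolide tracer, or 5328W with [125I-Tyr⁵,DLys⁶]LHRH). AUC by trapezoidal rule; whole-body clearance = dose/AUC, mL/min per kg.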

A further data set deals with chymotrypsin. The experiment in a line: Chymotrypsin degradation half-life was determined. The class given is ADME.
Data set [2] is filed under the species Rattus norvegicus. As to the kind of experiment: Intestinal stability against rat jejunum sac, activity is expressed as T1/2. The class given is functional. An outline of the steps:
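Rat jejunal sac in vitro; T1/2 taken as time, in min, for lumenal compound concentration to fall by 50%.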

For data set [3], the species on record is Rattus norvegicus. The experiment in a line: Tested in vitro for LH release from cultured rat pituitary cells, activity is expressed as pD2 value. In kind it is functional, Pituitary gland cell. The method in brief: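 Cultured rat pituitary cells; LH release measured across agonist concentrations; pD2 = negative log of agonist concentration giving 50% of maximal LH release.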

The species entered for data set [4] is Rattus norvegicus. The experiment in a line: In vitro for LH release inhibition from cultured rat pituitary cells, activity is expressed as pA2 value. In kind it is functional, cell-based. Particulars: Pituitary gland cell, read-out: pA2 (converted). The method in brief: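 Cultured rat pituitary cells releasing LH in response to agonist; pA2 = negative log of antagonist concentration requiring 2-fold more agonist for LH release.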

A word on the clearance: it is the rate of elimination divided by the concentration. A high value points to a high capacity for elimination. One may read the half-life as how long it takes for the measured level to halve. In turn, `CCNC(=O)[C@@H]1CCCN1C(=O)[C@H](CCCN=C(N)N)NC(=O)[C@H](CC(C)C)N(C)C(=O)[C@@H](CC(C)C)NC(=O)[C@H](Cc1ccc(O)cc1)NC(=O)[C@H](CO)NC(=O)[C@H](Cc1c[nH]c2ccccc12)NC(=O)[C@H](Cc1c[nH]cn1)NC(=O)[C@@H]1CCC(=O)N1` yielded a clearance in data set [1] of 8.3 mL/min/kg. Also, the half-life in the data set on chymotrypsin was determined as 1 min. This molecule had a T1/2 in the data set filed under Rattus norvegicus [2] of 4.1 min. The same molecule returned a pD2 in the data set listed under Rattus norvegicus [3] of 10.45.
Molecule `CC(C)C[C@H](NC(=O)[C@@H](Cc1ccc2ccccc2c1)NC(=O)[C@H](Cc1ccc(O)cc1)NC(=O)[C@H](CO)N(C)C(=O)[C@H](Cc1c[nH]c2ccccc12)NC(=O)[C@H](Cc1c[nH]cn1)NC(=O)[C@@H]1CCC(=O)N1)C(=O)N[C@@H](CCCN=C(N)N)C(=O)N1CCC[C@H]1C(=O)NCC(N)=O` returned a clearance in data set [1] of 27.6 mL/min/kg. Moreover, the half-life in the data set on chymotrypsin is more than 60 min. This molecule also returned a T1/2 in the data set listed under Rattus norvegicus [2] of 47 min. Moreover, the pD2 in the data set listed under Rattus norvegicus [3] amounted to 11.3.
For the molecule `CC(C)C[C@H](NC(=O)[C@@H](Cc1ccc2ccccc2c1)NC(=O)[C@H](Cc1ccc(O)cc1)N(C)C(=O)[C@H](CO)NC(=O)[C@H](Cc1c[nH]c2ccccc12)NC(=O)[C@H](Cc1c[nH]cn1)NC(=O)[C@@H]1CCC(=O)N1)C(=O)N[C@@H](CCCN=C(N)N)C(=O)N1CCC[C@H]1C(=O)NCC(N)=O`, the clearance in data set [1] is 3.4 mL/min/kg. Further, the half-life with chymotrypsin was more than 60 min. Also, the T1/2 in the data set listed under Rattus norvegicus [2] was 33 min. In the data set listed under Rattus norvegicus [3], this molecule registered a pD2 of 10.95.
In data set [1], `CCNC(=O)[C@@H]1CCCN1C(=O)[C@H](CCCN=C(N)N)NC(=O)[C@H](CC(C)C)NC(=O)[C@@H](CC(C)C)NC(=O)[C@H](Cc1ccc(O)cc1)NC(=O)[C@H](CO)N(C)C(=O)[C@H](Cc1c[nH]c2ccccc12)NC(=O)[C@H](Cc1c[nH]cn1)NC(=O)[C@@H]1CCC(=O)N1` ([pGlu]HW[NMeS]Y[dL]LRP-NHEt) came in with a clearance of 16.9 mL/min/kg. In the data set on chymotrypsin, this molecule returned a half-life of more than 60 min. This molecule also showed a T1/2 in the data set listed under Rattus norvegicus [2] of more than 90 min.
Consider `CCNC(=O)[C@@H]1CCCN1C(=O)[C@H](CCCN=C(N)N)NC(=O)[C@H](CC(C)C)NC(=O)[C@@H](Cc1c[nH]c2ccccc12)NC(=O)[C@H](Cc1ccc(O)cc1)NC(=O)[C@H](CO)NC(=O)[C@H](Cc1c[nH]c2ccccc12)NC(=O)[C@H](Cc1cnc[nH]1)N(C)C(=O)[C@@H]1CCC(=O)N1`, for which, in data set [1], the clearance came out at 16.4 mL/min/kg. Moreover, in the data set filed under Rattus norvegicus [4], the Kb is 5.5 nM.
The molecule `CCNC(=O)[C@@H]1CCCN1C(=O)[C@H](CCCN=C(N)N)N(C)C(=O)[C@H](CC(C)C)NC(=O)[C@@H](CC(C)C)NC(=O)[C@H](Cc1ccc(O)cc1)NC(=O)[C@H](CO)NC(=O)[C@H](Cc1c[nH]c2ccccc12)NC(=O)[C@H](Cc1c[nH]cn1)NC(=O)[C@@H]1CCC(=O)N1` showed a half-life in the data set with chymotrypsin of 1 min. For the same molecule, the T1/2 in the data set filed under Rattus norvegicus [2] came to 6.6 min. Further, the pD2 in the data set listed under Rattus norvegicus [3] was found to be 7.
For `CC(C)C[C@H](NC(=O)[C@@H](Cc1ccc2ccccc2c1)NC(=O)[C@H](Cc1ccc(O)cc1)NC(=O)[C@H](CO)NC(=O)[C@H](Cc1c[nH]c2ccccc12)NC(=O)[C@H](Cc1c[nH]cn1)NC(=O)[C@@H]1CCC(=O)N1)C(=O)N(C)[C@@H](CCCN=C(N)N)C(=O)N1CCC[C@H]1C(=O)NCC(N)=O`, the clearance in data set [1] is 3.87 mL/min/kg. Moreover, the Kb in the data set listed under Rattus norvegicus [4] was 11.2 nM.
Regarding `CCNC(=O)[C@@H]1CCCN1C(=O)[C@H](CCCN=C(N)N)NC(=O)[C@H](CC(C)C)NC(=O)[C@@H](CC(C)C)NC(=O)[C@H](Cc1ccc(O)cc1)NC(=O)[C@H](CO)NC(=O)[C@H](Cc1cccc2ccccc12)N(C)C(=O)[C@H](Cc1c[nH]cn1)NC(=O)[C@@H]1CCC(=O)N1`, in data set [1], the clearance was 14.4 mL/min/kg. The Kb in the data set listed under Rattus norvegicus [4] was 257 nM. For the same molecule, the half-life with chymotrypsin was more than 60 min. For the same molecule, the T1/2 in the data set filed under Rattus norvegicus [2] came to 44 min.
Turning to `CCNC(=O)[C@@H]1CCCN1C(=O)[C@H](CCCN=C(N)N)NC(=O)[C@H](CC(C)C)NC(=O)[C@@H](CC(C)C)NC(=O)[C@H](Cc1ccc(O)cc1)NC(=O)[C@H](CO)NC(=O)[C@H](Cc1cccc2ccccc12)NC(=O)[C@H](Cc1c[nH]cn1)NC(=O)[C@@H]1CCC(=O)N1` ([pGlu]H[1Nal]SY[dL]LRP-NHEt), the clearance in data set [1] worked out at 28.4 mL/min/kg. This molecule yielded a half-life in the data set with chymotrypsin of more than 15 min. Besides, in the data set filed under Rattus norvegicus [2], the T1/2 was determined as 25 min.
`CCNC(=O)[C@@H]1CCCN1C(=O)[C@H](CCCN=C(N)N)NC(=O)[C@H](CC(C)C)NC(=O)[C@@H](Cc1c[nH]c2ccccc12)NC(=O)[C@H](Cc1ccc(O)cc1)NC(=O)[C@H](CO)NC(=O)[C@H](Cc1c[nH]c2ccccc12)NC(=O)[C@H](Cc1ccccc1)N(C)C(=O)[C@@H]1CCC(=O)N1` ([pGlu][NMeF]WSY[dW]LRP-NHEt): the clearance in data set [1] stood at 44.5 mL/min/kg. The same molecule displayed a half-life in the data set on chymotrypsin of 3.7 min. In the data set filed under Rattus norvegicus [2], this molecule yielded a T1/2 of 44.4 min.
`CCNC(=O)[C@@H]1CCCN1C(=O)[C@H](CCCN=C(N)N)NC(=O)C(CC(C)C)NC(=O)C(CC(C)C)NC(=O)[C@H](Cc1ccc(O)cc1)NC(=O)[C@H](CO)NC(=O)[C@H](Cc1c[nH]c2ccccc12)NC(=O)[C@H](Cc1ccccc1)N(C)C(=O)[C@@H]1CCC(=O)N1` (stereo in doubt): in data set [1], the clearance came out at 31 mL/min/kg. Also, the Kb in the data set listed under Rattus norvegicus [4] is 29.5 nM. Further, the half-life in the data set with chymotrypsin came out at 6 min. The molecule further registered a T1/2 in the data set listed under Rattus norvegicus [2] of 18 min.
As for `CC(C)C[C@H](NC(=O)[C@@H](Cc1ccc2ccccc2c1)NC(=O)[C@H](Cc1ccc(O)cc1)NC(=O)[C@H](CO)NC(=O)[C@H](Cc1c[nH]c2ccccc12)NC(=O)[C@H](Cc1ccccc1)N(C)C(=O)[C@@H]1CCC(=O)N1)C(=O)N[C@@H](CCCN=C(N)N)C(=O)N1CCC[C@H]1C(=O)NCC(N)=O`, the Kb in the data set filed under Rattus norvegicus [4] is 1.58 nM.
In turn, `CC(C)C[C@H](NC(=O)[C@@H](CC(C)C)NC(=O)[C@H](Cc1ccc(O)cc1)NC(=O)[C@H](CO)NC(=O)[C@H](Cc1c[nH]c2ccccc12)NC(=O)[C@H](Cc1c[nH]cn1)NC(=O)[C@@H]1CCC(=O)N1)C(=O)N[C@@H](CCCN=C(N)N)C(=O)N1CCC[C@H]1C(=O)N(C)CC(N)=O` gave a clearance in data set [1] of 9.77 mL/min/kg. Besides, the half-life in the data set on chymotrypsin was 1 min. In the data set listed under Rattus norvegicus [2], this molecule gave a T1/2 of 8.4 min. Moreover, the pD2 in the data set listed under Rattus norvegicus [3] was 8.73.
`CCNC(=O)[C@@H]1CCCN1C(=O)[C@H](CCCNC(=N)N)NC(=O)[C@H](CC(C)C)NC(=O)[C@@H](CC(C)C)NC(=O)[C@H](Cc1ccc(O)cc1)NC(=O)[C@H](CO)NC(=O)[C@H](Cc1c[nH]c2ccccc12)NC(=O)[C@H](Cc1c[nH]cn1)NC(=O)[C@@H]1CCC(=O)N1` [LEUPROLIDE] yielded a clearance in data set [1] of 9 mL/min/kg. This molecule also yielded a half-life in the data set on chymotrypsin of 1 min. Moreover, the T1/2 in the data set listed under Rattus norvegicus [2] was 4 min.
For `CC(C)C[C@H](NC(=O)[C@@H](Cc1ccc2ccccc2c1)NC(=O)[C@H](Cc1ccc(O)cc1)NC(=O)[C@H](CO)NC(=O)[C@H](Cc1c[nH]c2ccccc12)NC(=O)[C@H](Cc1cnc[nH]1)NC(=O)[C@@H]1CCC(=O)N1)C(=O)N[C@@H](CCCNC(=N)N)C(=O)N1CCC[C@H]1C(=O)NCC(N)=O` [NAFARELIN], the clearance in data set [1] came out at 5.5 mL/min/kg. The half-life in the data set on chymotrypsin came out at 0.5 min. The pD2 in the data set listed under Rattus norvegicus [3] is listed as 11.05.
